From ChEMBL document CHEMBL1144821, “Synthesis and cytotoxic evaluation of some cribrostatin-ecteinascidin analogues” (2008)

Tests used:
Assay type in all cases: functional
[1] = test system: MDA-MB-231; experiment: Cytotoxicity against human MDA-MB-231 cells by SRB method
In short: (§1)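 Human tumour lines (breast MDA-MB-231, lung A-549, colon HT-29) seeded in 96-well plates and left 24 h, then given vehicle or compound at 10 to 0.0026 µg/mL (10 dilutions) for 72 h. Read-out by SRB: PBS washes, 1% glutaraldehyde fix 15 min, 0.4% SRB in 1% acetic acid 30 min RT, dye extracted into 10 mM Tris base, A490. A time-zero plate was read before treatment.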

[2] = test system: HT-29; experiment: Cytotoxicity against human HT29 cells by SRB method; settings: for CC50: read-out: LC50 (the source's name); in short: as §1
[3] = test system: A549; experiment: Cytotoxicity against human A549 cells by SRB method; in short: as §1
[4] = read-out: LC50 (the source's name)

Row | SMILES | GI50 [1] | GI50 [2] | TGI [2] | CC50 [2] | GI50 [3] | TGI [1] | CC50 [1, 4] | TGI [3] | CC50 [3, 4]
1 | COc1c(C)c(O)c2c(c1O)[C@@H]1C3=Cc4c(OC(C)=O)c(C)c5c(c4[C@H](COCc4ccccc4)N3[C@@H](C#N)[C@H](C2=O)N1C)OCO5 | 5.63 µM | 4.06 µM | 6.72 µM | 14.5 µM | 6.57 µM |  |  |  | 
2 | C/C=C(/C)C(=O)OC[C@H]1c2c(c(OC(C)=O)c(C)c3c2OCO3)C=C2[C@H]3c4c(O)c(OC)c(C)c(O)c4C(=O)[C@@H](C(=O)N21)N3C | 14 µM | 11.1 µM |  |  | 7.73 µM |  |  |  | 
3 | COc1c(C)cc2c(c1OCc1ccccc1)[C@@H]1C3=Cc4c(OC(C)=O)c(C)c(OC)c(OC)c4[C@H](COCc4ccccc4)N3[C@@H](C#N)[C@H](C2)N1C | 0.26 µM | 0.2 µM | 0.26 µM | 0.36 µM | 0.24 µM | 0.35 µM | 0.48 µM | 0.3 µM | 0.41 µM
4 | C/C=C(/C)C(=O)OC[C@H]1C2=C(C=C3[C@H]4c5c(O)c(OC)c(C)c(O)c5C(=O)[C@@H](C(=O)N31)N4C)C(=O)C(C)=C(OC)C2=O [CRIBROSTATIN 5] | 4.49 µM | 6.74 µM | 7.43 µM |  | 7.09 µM |  |  | 11.6 µM | 
